What was measured:
[1] = Cytotoxicity against human 293T cells; type: cell-based; settings: HEK-293T cells
[2] = molecular target: Phosphatidylinositol 4,5-bisphosphate 3-kinase catalytic subunit beta isoform (Homo sapiens, UniProt P42338); assay: Inhibition of PI3Kbeta (unknown origin) using diC8-PI(4,5)P2 as substrate incubated for 3 hrs in presence of ATP by fluorescence polarization assay
Outline: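 Fluorescence polarization competition assay, 10 μL reactions at pH 7: 2.5 mM MgCl₂, 5 mM HEPES, ATP, 10 mM DTT, 50 ng PI3K isoform, diC8-PI(4,5)P2 substrate. After 3 h at room temperature, reactions were chelator-quenched. Phosphoinositide binding protein and fluorophore-labelled tracer were added, then 1 h dark equilibration and polarization read.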

[3] = test system: HCT-116; assay: Induction of apoptosis in human HCT116 cells assessed as late apoptotic cells at 0.5 uM measured after 24 hrs by annexin-v-FITC/propidium iodide staining based FACScan flow cytometry analysis (reference value: 9.61 %); type: functional
[4] = test system: HCT-116; assay: Induction of apoptosis in human HCT116 cells assessed as increase in cleaved caspase-9 protein level measured after 24 hrs by Western blot analysis; type: functional, cell-based
Outline: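 HCT-116 cells treated at 0.25, 0.5 and 1 μM for 24 h, lysed in RIPA buffer with PMSF. Proteins separated by SDS-PAGE (8% or 10%), transferred to PVDF and probed with primary antibodies and HRP secondaries. β-actin served as internal control; bands quantified as bar graphs.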

[5] = test system: HCT-116; assay: Cell cycle arrest in human HCT116 cells assessed as accumulation at G2 phase at 0.5 uM measured after 24 hrs by propidium iodide staining based flow cytometry analysis (reference value: 7.86 %); type: functional
[6] = test system: HCT-116; assay: Induction of apoptosis in human HCT116 cells assessed as early apoptotic cells at 1 uM measured after 24 hrs by annexin-v-FITC/propidium iodide staining based FACScan flow cytometry analysis (reference value: 10.0 %); type: functional
[7] = molecular target: Phosphatidylinositol 4,5-bisphosphate 3-kinase catalytic subunit alpha isoform (Homo sapiens, UniProt P42336); assay: Inhibition of PI3K-alpha in human HCT116 cells assessed as decrease in phosphorylated S6K protein expression level measured after 24 hrs by Western blot analysis; type: cell-based
Chain of Phosphatidylinositol 4,5-bisphosphate 3-kinase catalytic subunit alpha isoform (P42336 whole entry, canonical isoform): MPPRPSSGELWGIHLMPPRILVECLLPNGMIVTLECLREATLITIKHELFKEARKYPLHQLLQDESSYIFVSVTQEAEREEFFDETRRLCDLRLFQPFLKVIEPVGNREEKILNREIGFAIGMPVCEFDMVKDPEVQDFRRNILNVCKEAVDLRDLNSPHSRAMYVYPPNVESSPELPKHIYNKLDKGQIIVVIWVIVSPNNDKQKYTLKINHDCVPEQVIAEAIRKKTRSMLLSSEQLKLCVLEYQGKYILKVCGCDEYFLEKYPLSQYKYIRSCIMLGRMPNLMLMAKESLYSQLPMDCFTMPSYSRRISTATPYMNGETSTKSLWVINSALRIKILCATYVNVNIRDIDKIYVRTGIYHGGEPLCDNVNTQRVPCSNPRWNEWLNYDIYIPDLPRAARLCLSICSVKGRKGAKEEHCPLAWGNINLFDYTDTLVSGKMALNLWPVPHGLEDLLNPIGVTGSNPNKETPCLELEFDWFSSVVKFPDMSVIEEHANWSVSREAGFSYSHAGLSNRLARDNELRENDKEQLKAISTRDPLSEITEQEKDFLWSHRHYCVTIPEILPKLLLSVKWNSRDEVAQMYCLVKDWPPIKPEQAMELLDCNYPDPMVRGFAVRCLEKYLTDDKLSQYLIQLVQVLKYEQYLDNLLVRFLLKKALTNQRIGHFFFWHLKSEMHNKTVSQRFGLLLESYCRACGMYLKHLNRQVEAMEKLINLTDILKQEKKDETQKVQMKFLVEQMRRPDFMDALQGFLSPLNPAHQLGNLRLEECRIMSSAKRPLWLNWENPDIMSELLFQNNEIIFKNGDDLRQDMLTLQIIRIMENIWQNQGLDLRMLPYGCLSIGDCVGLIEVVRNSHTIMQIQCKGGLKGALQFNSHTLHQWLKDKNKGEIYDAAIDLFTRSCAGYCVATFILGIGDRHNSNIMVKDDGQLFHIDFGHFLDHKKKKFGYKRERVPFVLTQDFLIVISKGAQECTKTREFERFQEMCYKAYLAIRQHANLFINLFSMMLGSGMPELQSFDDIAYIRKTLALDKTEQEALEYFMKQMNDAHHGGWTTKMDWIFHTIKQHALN
Outline: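 HCT-116 cells exposed for 24 h at 0.25, 0.5 and 1 μM, lysed in RIPA buffer, and analysed by SDS-PAGE/PVDF Western blot for p-Akt (Ser473) and p-S6K. β-actin internal control; densitometry mean ± SEM, n = 3.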

[8] = test system: HCT-116; assay: Induction of apoptosis in human HCT116 cells assessed as viable cells at 0.25 uM measured after 24 hrs by annexin-v-FITC/propidium iodide staining based FACScan flow cytometry analysis (reference value: 78.5 %); type: functional; settings: HCT-116, 24 h, read-out: Activity
[9] = molecular target: Serine/threonine-protein kinase mTOR (Homo sapiens, UniProt P42345); assay: Inhibition of mTOR (unknown origin)
[10] = test system: HCT-116; assay: Cell cycle arrest in human HCT116 cells assessed as accumulation at G1 phase at 1 uM measured after 24 hrs by propidium iodide staining based flow cytometry analysis (reference value: 42.01 %); type: functional
[11] = test system: HCT-116; assay: Induction of apoptosis in human HCT116 cells assessed as necrotic cells at 0.25 uM measured after 24 hrs by annexin-v-FITC/propidium iodide staining based FACScan flow cytometry analysis (reference value: 1.87 %); type: functional
[12] = test system: HCT-116; assay: Antiproliferative activity against human HCT116 cells assessed as reduction in cell viability after 48 hrs by MTT assay; type: functional, cell-based; settings: HCT-116, 48 h
[13] = test system: HL-60; assay: Antiproliferative activity against human HL60 cells assessed as reduction in cell viability after 48 hrs by MTT assay; type: functional, cell-based; settings: HL-60, 48 h
[14] = test system: HCT-116; assay: Cell cycle arrest in human HCT116 cells assessed as accumulation at S phase at 1 uM measured after 24 hrs by propidium iodide staining based flow cytometry analysis (reference value: 50.12 %); type: functional
[15] = test system: HCT-116; assay: Induction of apoptosis in human HCT116 cells assessed as late apoptotic cells at 0.25 uM measured after 24 hrs by annexin-v-FITC/propidium iodide staining based FACScan flow cytometry analysis (reference value: 9.61 %); type: functional
[16] = test system: HCT-116; assay: Cell cycle arrest in human HCT116 cells assessed as accumulation at G1 phase at 0.25 uM measured after 24 hrs by propidium iodide staining based flow cytometry analysis (reference value: 42.01 %); type: functional
[17] = test system: HCT-116; assay: Cell cycle arrest in human HCT116 cells assessed as accumulation at G2 phase at 1 uM measured after 24 hrs by propidium iodide staining based flow cytometry analysis (reference value: 7.86 %); type: functional
[18] = test system: HCT-116; assay: Antitumour activity against human HCT116 cells xenografted in nude mouse assessed as tumour growth inhibition at 10 mg/kg, ig administered every 3 days for 3 weeks and measured after 3 weeks relative to control; type: functional; settings: HCT-116, po, read-out: TGI
Outline: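 HCT-116 cells (5 × 10^6 per animal) injected into right flank of nude mice; at ~100 mm³ tumours, randomized into groups of 6. Dosed 10 mg/kg in 5% CMC-Na intragastrically every three days for three weeks; vehicle control 5% CMC-Na. Body weight and tumour size recorded every three days, volume = 0.5 × length × width²; tumours excised and weighed at end. Mean ± SD.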

Chain of Phosphatidylinositol 4,5-bisphosphate 3-kinase catalytic subunit beta isoform (P42338 whole entry, canonical isoform): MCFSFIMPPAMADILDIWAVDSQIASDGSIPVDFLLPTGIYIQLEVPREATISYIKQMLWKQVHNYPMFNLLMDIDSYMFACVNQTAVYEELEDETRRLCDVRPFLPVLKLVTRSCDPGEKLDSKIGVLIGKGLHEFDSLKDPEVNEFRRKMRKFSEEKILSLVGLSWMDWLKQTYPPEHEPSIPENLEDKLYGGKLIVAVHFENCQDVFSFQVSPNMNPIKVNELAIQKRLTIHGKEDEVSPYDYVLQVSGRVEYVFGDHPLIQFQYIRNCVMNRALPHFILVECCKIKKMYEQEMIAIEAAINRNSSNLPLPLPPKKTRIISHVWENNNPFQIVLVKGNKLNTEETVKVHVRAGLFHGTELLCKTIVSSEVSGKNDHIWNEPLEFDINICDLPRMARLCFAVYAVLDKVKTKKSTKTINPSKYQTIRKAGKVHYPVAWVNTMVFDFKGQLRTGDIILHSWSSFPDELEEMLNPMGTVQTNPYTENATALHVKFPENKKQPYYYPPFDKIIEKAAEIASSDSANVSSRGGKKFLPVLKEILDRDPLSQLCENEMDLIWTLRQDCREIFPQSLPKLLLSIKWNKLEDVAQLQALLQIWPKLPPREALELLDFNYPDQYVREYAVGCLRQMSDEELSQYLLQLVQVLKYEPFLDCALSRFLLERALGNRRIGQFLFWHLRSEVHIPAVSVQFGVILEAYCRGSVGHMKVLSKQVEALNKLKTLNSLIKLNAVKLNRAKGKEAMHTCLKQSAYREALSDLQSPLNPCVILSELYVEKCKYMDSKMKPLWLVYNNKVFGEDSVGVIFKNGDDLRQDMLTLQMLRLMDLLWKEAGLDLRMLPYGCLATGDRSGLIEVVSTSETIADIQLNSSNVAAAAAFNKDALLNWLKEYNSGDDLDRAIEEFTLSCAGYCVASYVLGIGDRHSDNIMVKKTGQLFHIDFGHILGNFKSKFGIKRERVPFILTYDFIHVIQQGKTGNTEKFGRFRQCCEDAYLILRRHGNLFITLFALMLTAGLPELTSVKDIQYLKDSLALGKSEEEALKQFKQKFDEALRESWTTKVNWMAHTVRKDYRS

- IC50 [2]: 120 nM
- inhibition [7]: Dose-dependent effect
- IC50 [9]: 9380 nM
- IC50 [12]: 30 nM
- IC50 [13]: 60 nM
SMILES: O=c1oc2ccccc2c2nn(CN3CCN(S(=O)(=O)c4ccc(Cl)c([N+](=O)[O-])c4)CC3)cc12
- CC50 [1]: 386000 nM
- Activity [3]: 30.8%
- Activity [4]: Dose-dependent effect
- Activity [5]: 9.52%
- Activity [6]: 25.5%
- viability at 0.25 µM [8]: 56%
- Activity [10]: 58.13%
- Activity [11]: 6.98%
- Activity [14]: 33.78%
- Activity [15]: 21%
- Activity [16]: 46.87%
- Activity [17]: 8.09%
- inhibition in vivo at 10 mg/kg [18]: 66.4%
